Assays:
[1] = biological target: T1, Protein kinase C epsilon type (Homo sapiens) (UniProt Q02156); assay: Competitive binding affinity to PRKCE (unknown origin) at 10 uM in presence of ATP relative to control
T1 sequence (whole entry): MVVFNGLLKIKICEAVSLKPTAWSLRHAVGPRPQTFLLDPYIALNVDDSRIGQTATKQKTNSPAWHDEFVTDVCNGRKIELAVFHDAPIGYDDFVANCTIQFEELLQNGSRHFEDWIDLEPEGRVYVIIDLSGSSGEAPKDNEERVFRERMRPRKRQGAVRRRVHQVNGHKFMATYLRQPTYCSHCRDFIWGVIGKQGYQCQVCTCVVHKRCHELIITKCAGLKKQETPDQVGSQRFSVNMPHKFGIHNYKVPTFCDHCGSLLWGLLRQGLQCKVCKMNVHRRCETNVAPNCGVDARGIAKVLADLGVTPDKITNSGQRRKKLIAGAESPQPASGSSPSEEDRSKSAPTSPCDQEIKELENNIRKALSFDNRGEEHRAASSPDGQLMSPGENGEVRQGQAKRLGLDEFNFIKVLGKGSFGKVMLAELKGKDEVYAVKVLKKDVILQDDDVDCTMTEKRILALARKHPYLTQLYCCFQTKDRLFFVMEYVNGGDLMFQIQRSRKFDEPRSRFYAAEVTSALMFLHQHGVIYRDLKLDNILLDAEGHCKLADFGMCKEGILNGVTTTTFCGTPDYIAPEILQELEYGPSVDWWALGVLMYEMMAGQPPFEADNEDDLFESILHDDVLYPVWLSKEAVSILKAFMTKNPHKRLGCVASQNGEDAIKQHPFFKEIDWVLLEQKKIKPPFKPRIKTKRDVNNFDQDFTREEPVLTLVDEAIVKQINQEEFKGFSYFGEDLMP

[2] = biological target: Glycogen synthase kinase-3 alpha (Homo sapiens, UniProt P49840); assay: Competitive binding affinity to GSK3alpha (unknown origin) at 10 uM in presence of ATP relative to control
Summary of the method: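 In vitro ATP-site competition binding format, run as one member of a diverse 128-kinase profiling panel. Each compound was tested at a single concentration across the whole panel.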

[3] = biological target: Cyclin-dependent kinase 2/cyclin E1 (Homo sapiens, UniProt P24941); assay: Inhibition of human recombinant CDK2/GST-tagged cyclin E expressed in baculovirus infected insect cells assessed as inhibition of 6XHis-tagged retinoblastoma protein (386 to 928) phosphorylation after 30 mins by scintillation counting analysis in presence of [gamma-33P]-ATP
Summary of the method: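 CDK2 activity was measured as phosphorylation of a 6-histidine-tagged truncated retinoblastoma protein (amino acids 386–928) using [γ-33P]ATP.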

[4] = biological target: Cyclin-dependent kinase 3 (Homo sapiens) (UniProt Q00526); assay: Competitive binding affinity to CDK3 (unknown origin) at 10 uM in presence of ATP relative to control
[5] = biological target: T2, Mitogen-activated protein kinase kinase kinase 5 (Homo sapiens) (UniProt Q99683); assay: Competitive binding affinity to MAP3K5 (unknown origin) at 10 uM in presence of ATP relative to control
T2 sequence (whole entry): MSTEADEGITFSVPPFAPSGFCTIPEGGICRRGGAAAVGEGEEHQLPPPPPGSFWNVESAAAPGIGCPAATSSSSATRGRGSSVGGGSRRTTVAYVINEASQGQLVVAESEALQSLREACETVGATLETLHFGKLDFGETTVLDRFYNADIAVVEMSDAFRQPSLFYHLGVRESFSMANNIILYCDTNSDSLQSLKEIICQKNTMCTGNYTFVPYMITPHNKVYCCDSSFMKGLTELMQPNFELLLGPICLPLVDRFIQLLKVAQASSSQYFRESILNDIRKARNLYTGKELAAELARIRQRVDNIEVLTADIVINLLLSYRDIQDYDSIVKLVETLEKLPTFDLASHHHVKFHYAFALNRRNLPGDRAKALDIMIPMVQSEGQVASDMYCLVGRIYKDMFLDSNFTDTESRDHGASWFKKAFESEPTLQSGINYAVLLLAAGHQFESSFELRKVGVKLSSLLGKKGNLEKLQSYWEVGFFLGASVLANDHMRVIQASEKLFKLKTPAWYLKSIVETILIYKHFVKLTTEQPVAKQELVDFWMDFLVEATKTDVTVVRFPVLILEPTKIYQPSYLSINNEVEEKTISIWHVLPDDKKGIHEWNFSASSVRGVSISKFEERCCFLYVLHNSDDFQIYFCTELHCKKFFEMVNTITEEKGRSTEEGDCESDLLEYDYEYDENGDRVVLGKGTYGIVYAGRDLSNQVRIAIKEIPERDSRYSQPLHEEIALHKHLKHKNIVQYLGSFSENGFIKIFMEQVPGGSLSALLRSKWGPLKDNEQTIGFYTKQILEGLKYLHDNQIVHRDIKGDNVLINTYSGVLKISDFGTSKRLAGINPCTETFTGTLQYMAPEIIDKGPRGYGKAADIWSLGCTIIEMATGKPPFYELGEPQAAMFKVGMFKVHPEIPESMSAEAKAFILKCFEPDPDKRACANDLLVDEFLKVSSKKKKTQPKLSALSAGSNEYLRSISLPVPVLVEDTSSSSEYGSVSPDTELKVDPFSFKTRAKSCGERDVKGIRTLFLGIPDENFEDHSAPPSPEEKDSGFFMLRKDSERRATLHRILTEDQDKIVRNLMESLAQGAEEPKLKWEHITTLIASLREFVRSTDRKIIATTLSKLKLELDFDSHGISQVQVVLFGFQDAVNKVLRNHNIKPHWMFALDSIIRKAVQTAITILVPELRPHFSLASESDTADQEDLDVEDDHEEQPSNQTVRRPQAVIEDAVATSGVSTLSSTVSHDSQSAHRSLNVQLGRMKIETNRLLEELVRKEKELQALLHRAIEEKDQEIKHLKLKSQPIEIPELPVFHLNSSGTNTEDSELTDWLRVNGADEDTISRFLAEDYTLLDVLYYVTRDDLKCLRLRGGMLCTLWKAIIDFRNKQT

Chain of Glycogen synthase kinase-3 alpha (P49840 2-483 limits assumed): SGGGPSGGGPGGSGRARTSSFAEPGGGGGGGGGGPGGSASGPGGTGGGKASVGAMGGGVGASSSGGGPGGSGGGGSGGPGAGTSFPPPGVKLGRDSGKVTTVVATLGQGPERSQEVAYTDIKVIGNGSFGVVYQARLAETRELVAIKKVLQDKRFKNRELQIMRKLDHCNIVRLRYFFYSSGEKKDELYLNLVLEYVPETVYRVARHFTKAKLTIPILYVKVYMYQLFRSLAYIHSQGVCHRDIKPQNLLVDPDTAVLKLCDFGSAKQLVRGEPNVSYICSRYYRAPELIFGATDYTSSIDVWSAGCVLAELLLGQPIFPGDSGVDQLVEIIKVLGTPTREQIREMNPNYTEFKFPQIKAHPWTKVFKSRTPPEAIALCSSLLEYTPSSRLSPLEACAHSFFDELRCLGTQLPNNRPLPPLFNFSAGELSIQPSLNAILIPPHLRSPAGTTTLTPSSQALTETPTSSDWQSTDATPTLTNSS
Chain of Cyclin-dependent kinase 3 (Homo sapiens) (Q00526 whole entry, looked up): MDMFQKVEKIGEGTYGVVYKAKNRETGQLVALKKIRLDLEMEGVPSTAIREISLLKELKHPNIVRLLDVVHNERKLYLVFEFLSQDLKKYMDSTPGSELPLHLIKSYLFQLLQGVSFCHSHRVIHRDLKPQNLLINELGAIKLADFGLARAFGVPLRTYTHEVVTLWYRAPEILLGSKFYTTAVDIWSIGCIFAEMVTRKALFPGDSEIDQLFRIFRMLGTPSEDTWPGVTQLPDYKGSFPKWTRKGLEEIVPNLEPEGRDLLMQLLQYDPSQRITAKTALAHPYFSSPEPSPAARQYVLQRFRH

Row | Structure (SMILES) | inhibition [1] | inhibition [2] | IC50 [3] | inhibition [4] | inhibition [5]
1 | O[C@H]1CC[C@H](Nc2nccc(-n3nnc4ccccc43)n2)CC1 | < 50% | 100% | 430 nM | 75% | < 50%
2 | CS(=O)(=O)CCCOc1cccc2c1ccn2-c1ccnc(N[C@H]2CC[C@H](C(=O)N3CCC(O)CC3)CC2)n1 | – | > 85% | – | – | –
3 | O[C@H]1CC[C@H](Nc2nccc(-n3ncc4ccccc43)n2)CC1 | < 50% | 99% | – | < 50% | < 50%
4 | O[C@H]1CC[C@H](Nc2nccc(-c3n[nH]c4ccccc34)n2)CC1 | – | 97% | – | – | –
5 | O[C@H]1CC[C@H](Nc2nccc(-n3ccc4ccccc43)n2)CC1 | < 50% | 91% | – | < 50% | < 50%
6 | O=C([C@H]1CC[C@H](Nc2nccc(-n3nnc4ccccc43)n2)CC1)N1CCOCC1 | – | – | 2000 nM | – | –
7 | N[C@H]1CC[C@H](Nc2nccc(-n3nnc4ccccc43)n2)CC1 | – | – | 360 nM | – | –

Source: ChEMBL document CHEMBL2424622, “Development of amino-pyrimidine inhibitors of c-Jun N-terminal kinase (JNK): kinase profiling guided optimization of a 1,2,3-benzotriazole lead” (Bioorg Med Chem Lett, 2013)
